In ChEMBL document CHEMBL3826951, “Discovery of Benzocycloalkane Derivatives Efficiently Blocking Bacterial Virulence for the Treatment of Methicillin-Resistant S. aureus (MRSA) Infections by Targeting Diapophytoene Desaturase (CrtN)” (J Med Chem, 2016):
In brackets after ≈: the same amount, converted by molar mass.

What was measured:
[1] = target: T1, 4,4'-diapophytoene desaturase (4,4'-diaponeurosporene-forming) (Staphylococcus aureus (strain Newman), UniProt O07855); experiment: Inhibition of diapophytoene desaturase in Staphylococcus aureus Newman assessed as reduction in staphyloxanthin pigment formation after 48 hrs by spectrophotometry; set-up: species or system Staphylococcus aureus subsp. aureus str. Newman
T1 sequence (O07855 whole entry): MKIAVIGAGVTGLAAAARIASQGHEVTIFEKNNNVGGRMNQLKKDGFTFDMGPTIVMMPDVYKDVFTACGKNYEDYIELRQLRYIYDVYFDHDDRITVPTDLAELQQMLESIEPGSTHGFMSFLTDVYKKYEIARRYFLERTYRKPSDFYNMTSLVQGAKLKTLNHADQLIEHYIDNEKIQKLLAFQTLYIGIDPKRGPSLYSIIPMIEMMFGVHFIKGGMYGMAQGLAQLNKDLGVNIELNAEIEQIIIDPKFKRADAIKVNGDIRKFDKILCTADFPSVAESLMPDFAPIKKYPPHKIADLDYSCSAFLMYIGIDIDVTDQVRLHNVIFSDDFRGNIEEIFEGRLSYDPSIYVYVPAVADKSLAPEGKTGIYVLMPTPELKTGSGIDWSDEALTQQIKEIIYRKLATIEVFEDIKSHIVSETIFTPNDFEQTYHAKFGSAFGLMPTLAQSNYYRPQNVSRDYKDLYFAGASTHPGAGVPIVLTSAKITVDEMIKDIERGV

[2] = target: T1, 4,4'-diapophytoene desaturase (4,4'-diaponeurosporene-forming); experiment: Inhibition of 6x-His-tagged Staphylococcus aureus diapophytoene desaturase expressed in Escherichia coli BL21 (DE3) using diapophytoene substrate after overnight incubation
[3] = Aqueous solubility of the compound in water after 24 hrs by HPLC method; format: physicochemical
In short: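 Excess solid stirred in pure water for 24 h, then filtered. Filtrate analysed by HPLC (10 µL injection). Concentration read against a calibration curve of peak area versus concentration, built from methanol solutions at 50–800 µg/mL.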

[4] = test system: Trichophyton rubrum; experiment: Antifungal activity against naftifine-sensitive Trichophyton rubrum after 7 days by serial dilution method; format: functional
In short: (§1)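 Broth serial dilution in 96-well plates per NCCLS recommendations. Medium: RPMI 1640 buffered with 0.165 M MOPS. Fungi were ATCC strains or clinical isolates.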

[5] = test system: Nannizzia gypsea; experiment: Antifungal activity against naftifine-sensitive Microsporum gypseum after 7 days by serial dilution method; format: functional; in short: as §1
[6] = test system: Trichophyton mentagrophytes; experiment: Antifungal activity against naftifine-sensitive Trichophyton mentagrophytes after 7 days by serial dilution method; format: functional; in short: as §1
[7] = test system: Trichophyton verrucosum; experiment: Antifungal activity against naftifine-sensitive Trichophyton verrucosum after 7 days by serial dilution method; format: functional; in short: as §1

Row | SMILES | IC50 [1] [µM] | other results
1 | CN(C/C=C/c1ccccc1[N+](=O)[O-])Cc1ccc2c(c1)CCCCC2 | > 5 | 
2 | CN(C/C=C/C1CCCCC1)Cc1ccc2c(c1)CCCCC2 | > 10 | 
3 | CN(C/C=C/c1ccccc1F)Cc1ccc2c(c1)CCCCC2 | 0.246 | 
4 | C(=C\c1ccccc1)/COCc1ccc2c(c1)CCCCC2 | > 20 | 
5 | CN(C/C=C/c1ccc(Br)cc1)Cc1ccc2c(c1)CCCCC2.Cl | 0.0078 | IC50 [2]: 0.41 µM; solubility at 24 h [3]: 570 µg/mL
6 | CN(C/C=C/c1ccccc1)Cc1ccc2c(c1)CCCC2 | 0.603 | 
7 | CN(C/C=C/c1ccccc1)Cc1cccc2c1CCCCC2 | > 10 | 
8 | CN(CCCc1ccccc1)Cc1ccc2c(c1)CCCCC2 | > 10 | 
9 | OC(Cn1cncn1)(Cn1cncn1)c1ccc(F)cc1F [FLUCONAZOLE] |  | MIC=<80 [4]: 1 µg/mL (≈ 3.27 µM); MIC=<80 [5]: 8 µg/mL (≈ 26.1 µM); MIC=<80 [6]: 2 µg/mL (≈ 6.53 µM); MIC=<80 [7]: 2 µg/mL (≈ 6.53 µM)
10 | c1ccc(CCCOCc2ccc3c(c2)CCCCC3)cc1 | > 20 | 
11 | CN(C/C=C/c1ccc(Br)cc1)Cc1ccc2c(c1)CCCC2.Cl | 0.0013 | IC50 [2]: 0.45 µM; solubility at 24 h [3]: 2100 µg/mL
12 | C/C=C/CN(C)Cc1ccc2c(c1)CCCCC2 | > 50 | 
13 | CN(C/C=C/c1ccc(C(F)(F)F)cc1)Cc1ccc2c(c1)CCCCC2 | 0.01 | 
14 | CN(C/C=C/c1ccccc1)Cc1cccc2c1CCCC2 | > 1 | 
15 | CCN(C/C=C/c1ccccc1)Cc1ccc2c(c1)CCCCC2 | > 1.25 | 
16 | CN(C/C=C/Cc1ccccc1)Cc1ccc2c(c1)CCCCC2 | > 10 | 
17 | CN(C/C=C/c1ccc([N+](=O)[O-])cc1)Cc1ccc2c(c1)CCCCC2 | 0.0124 | 
18 | C/C(=C\c1ccccc1)CN(C)Cc1ccc2c(c1)CCCCC2 | > 10 | 
19 | C(/C=C/c1ccccc1)=C\COCc1ccc2c(c1)CCCCC2 | > 20 | 
20 | Cc1ccc(/C=C/CN(C)Cc2ccc3c(c2)CCCCC3)cc1 | 0.031 | 
